Laboratory results published in ChEMBL document CHEMBL5058577, “EUbOPEN Chemogenomics Library 2 (Multiplex)” (2022).

Tested on: Fibroblast
Assay: Multiplex assay against human fibroblast
Type: toxicity, cell-based
Outline: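 Live cells were stained at seeding with Hoechst33342, BioTracker Green Microtubule Cytoskeleton Dye, MitoTracker Red and Annexin V Alexa Fluor 680, then imaged on a CQ1 microscope at 37°C and 5% CO2 after compound addition. CellPathfinder machine-learning gating split cells into Hoechst high-intensity objects or normal cells. Normal cells were split into healthy, pyknosed or fragmented nuclei, and pyknosed cells into mitotic or apoptotic. Tubulin, mitochondrial-mass and membrane-permeability phenotypes are per cents of healthy-nucleus cells.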

[1] = 12 h, 1 µM, compound concentration 1 uM, replicate 1
[2] = 12 h, 1 µM, compound concentration 1 uM, replicate 2
[3] = 12 h, 10 µM, compound concentration 10 uM, replicate 1
[4] = 12 h, 10 µM, compound concentration 10 uM, replicate 2
[5] = 24 h, 1 µM, compound concentration 1 uM, replicate 1
[6] = 24 h, 1 µM, compound concentration 1 uM, replicate 2
[7] = 24 h, 10 µM, compound concentration 10 uM, replicate 1
[8] = 24 h, 10 µM, compound concentration 10 uM, replicate 2
[9] = 48 h, 1 µM, compound concentration 1 uM, replicate 1
[10] = 48 h, 1 µM, compound concentration 1 uM, replicate 2
[11] = 48 h, 10 µM, compound concentration 10 uM, replicate 1
[12] = 48 h, 10 µM, compound concentration 10 uM, replicate 2

COc1ccccc1N1CCN(C[C@@H](C(=O)NC(C)(C)C)c2ccccc2)CC1.Cl.Cl
Population Apoptotic (%) [1]: 43% | Population Fragmented Nuclei (%) [1]: 12% | Population Healthy Nuclei (%) [1]: 70% | Population Hoechst High Intensity Objects (%) [1]: 2% | Population Membrane Permeable-Phenotype (%) [1]: 0% | Population Mitochondria Different-Phenotype (%) [1]: 8% | Population Mitotic Cells (%) [1]: 56% | Population Normal (%) [1]: 97% | Population Pyknosed Nuclei (%) [1]: 16% | Population Tubulin-Different-Phenotype (%) [1]: 37% | Total Cell Count [1]: 141 | Population Apoptotic (%) [2]: 40% | Population Fragmented Nuclei (%) [2]: 25% | Population Healthy Nuclei (%) [2]: 43% | Population Hoechst High Intensity Objects (%) [2]: 5% | Population Mitochondria Different-Phenotype (%) [2]: 4% | Population Mitotic Cells (%) [2]: 60% | Population Normal (%) [2]: 94% | Population Pyknosed Nuclei (%) [2]: 30% | Population Tubulin-Different-Phenotype (%) [2]: 43% | Total Cell Count [2]: 155 | Population Apoptotic (%) [3]: 50% | Population Fragmented Nuclei (%) [3]: 20% | Population Healthy Nuclei (%) [3]: 59% | Population Hoechst High Intensity Objects (%) [3]: 5% | Population Membrane Permeable-Phenotype (%) [3]: 1% | Population Mitochondria Different-Phenotype (%) [3]: 20% | Population Mitotic Cells (%) [3]: 50% | Population Normal (%) [3]: 94% | Population Pyknosed Nuclei (%) [3]: 20% | Population Tubulin-Different-Phenotype (%) [3]: 66% | Total Cell Count [3]: 134 | Population Apoptotic (%) [4]: 48% | Population Fragmented Nuclei (%) [4]: 32% | Population Healthy Nuclei (%) [4]: 42% | Population Membrane Permeable-Phenotype (%) [4]: 6% | Population Mitochondria Different-Phenotype (%) [4]: 12% | Population Mitotic Cells (%) [4]: 51% | Population Pyknosed Nuclei (%) [4]: 24% | Population Tubulin-Different-Phenotype (%) [4]: 70% | Total Cell Count [4]: 116 | Population Apoptotic (%) [5]: 50% | Population Fragmented Nuclei (%) [5]: 12% | Population Healthy Nuclei (%) [5]: 73% | Population Hoechst High Intensity Objects (%) [5]: 2% | Population Membrane Permeable-Phenotype (%) [5]: 0% | Population Mitochondria Different-Phenotype (%) [5]: 15% | Population Mitotic Cells (%) [5]: 50% | Population Normal (%) [5]: 97% | Population Pyknosed Nuclei (%) [5]: 14% | Population Tubulin-Different-Phenotype (%) [5]: 32% | Total Cell Count [5]: 143 | Population Fragmented Nuclei (%) [6]: 24% | Population Healthy Nuclei (%) [6]: 55% | Population Hoechst High Intensity Objects (%) [6]: 3% | Population Membrane Permeable-Phenotype (%) [6]: 8% | Population Mitochondria Different-Phenotype (%) [6]: 3% | Population Normal (%) [6]: 96% | Population Pyknosed Nuclei (%) [6]: 19% | Population Tubulin-Different-Phenotype (%) [6]: 50% | Total Cell Count [6]: 151 | Population Apoptotic (%) [7]: 83% | Population Fragmented Nuclei (%) [7]: 19% | Population Healthy Nuclei (%) [7]: 65% | Population Hoechst High Intensity Objects (%) [7]: 8% | Population Membrane Permeable-Phenotype (%) [7]: 0% | Population Mitochondria Different-Phenotype (%) [7]: 37% | Population Mitotic Cells (%) [7]: 16% | Population Normal (%) [7]: 91% | Population Pyknosed Nuclei (%) [7]: 14% | Population Tubulin-Different-Phenotype (%) [7]: 63% | Total Cell Count [7]: 132 | Population Apoptotic (%) [8]: 40% | Population Fragmented Nuclei (%) [8]: 39% | Population Healthy Nuclei (%) [8]: 41% | Population Hoechst High Intensity Objects (%) [8]: 3% | Population Membrane Permeable-Phenotype (%) [8]: 8% | Population Mitochondria Different-Phenotype (%) [8]: 8% | Population Mitotic Cells (%) [8]: 59% | Population Normal (%) [8]: 96% | Population Pyknosed Nuclei (%) [8]: 19% | Population Tubulin-Different-Phenotype (%) [8]: 76% | Total Cell Count [8]: 116 | Population Apoptotic (%) [9]: 84% | Population Fragmented Nuclei (%) [9]: 18% | Population Healthy Nuclei (%) [9]: 71% | Population Hoechst High Intensity Objects (%) [9]: 5% | Population Membrane Permeable-Phenotype (%) [9]: 1% | Population Mitochondria Different-Phenotype (%) [9]: 12% | Population Mitotic Cells (%) [9]: 15% | Population Normal (%) [9]: 94% | Population Pyknosed Nuclei (%) [9]: 10% | Population Tubulin-Different-Phenotype (%) [9]: 34% | Total Cell Count [9]: 138 | Population Apoptotic (%) [10]: 60% | Population Fragmented Nuclei (%) [10]: 31% | Population Healthy Nuclei (%) [10]: 52% | Population Membrane Permeable-Phenotype (%) [10]: 5% | Population Mitochondria Different-Phenotype (%) [10]: 5% | Population Mitotic Cells (%) [10]: 40% | Population Pyknosed Nuclei (%) [10]: 15% | Population Tubulin-Different-Phenotype (%) [10]: 56% | Total Cell Count [10]: 171 | Population Apoptotic (%) [11]: 84% | Population Fragmented Nuclei (%) [11]: 18% | Population Healthy Nuclei (%) [11]: 63% | Population Hoechst High Intensity Objects (%) [11]: 14% | Population Membrane Permeable-Phenotype (%) [11]: 0% | Population Mitochondria Different-Phenotype (%) [11]: 34% | Population Mitotic Cells (%) [11]: 15% | Population Normal (%) [11]: 85% | Population Pyknosed Nuclei (%) [11]: 18% | Population Tubulin-Different-Phenotype (%) [11]: 65% | Total Cell Count [11]: 122 | Population Apoptotic (%) [12]: 44% | Population Fragmented Nuclei (%) [12]: 50% | Population Healthy Nuclei (%) [12]: 41% | Population Hoechst High Intensity Objects (%) [12]: 3% | Population Membrane Permeable-Phenotype (%) [12]: 8% | Population Mitochondria Different-Phenotype (%) [12]: 8% | Population Mitotic Cells (%) [12]: 55% | Population Normal (%) [12]: 96% | Population Pyknosed Nuclei (%) [12]: 7% | Population Tubulin-Different-Phenotype (%) [12]: 67%
